# Laboratory results: ChEMBL document CHEMBL5104204, “Synthesis and in vitro anticancer evaluation of novel flavonoid-based amide derivatives as regulators of the PI3K/AKT signal pathway for TNBC treatment” (RSC Med Chem, 2022)
# Activity calls are given as the source filed them. The calls are words filed in the database; no cut-off is given here.
# Columns and labels:
# HCC1937 = experiment: Antitumor activity against human HCC1937 cells assessed as inhibit cell proliferation incubated for 72 hrs by CCK-8 assay; assay type: functional, cell-based; conditions: HCC1937, 72 h
# Procedure, shortened: (§1)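 CCK8 viability readout. Culture media: HCC1937, A549, HeLa and GTL-16 in RPMI 1640; MDA-MB-231, MCF-7 and HepG2 in high-glucose DMEM; all with 10% FBS and penicillin/streptomycin, 37 °C, 5% CO2. 4×10^3–6×10^3 cells/well, 24 h, then compounds in serum-free medium, 72 h at 37 °C. 10% CCK8, 2 h, OD 450/630 nm. Five wells per group; IC50 from inhibition rate; three independent experiments, mean ± SD.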
# A549 = experiment: Antitumor activity against human A549 cells assessed as inhibit cell proliferation incubated for 72 hrs by CCK-8 assay; assay type: functional, cell-based; conditions: A549, 72 h; procedure, shortened: as §1
# GTL 16 cell line = experiment: Antitumor activity against human GTL 16 cell line assessed as inhibit cell proliferation incubated for 72 hrs by CCK-8 assay; assay type: functional, cell-based; conditions: GTL 16, 72 h; procedure, shortened: as §1
# MDA-MB-231 [1] = experiment: Inhibition of colony formation in human MDA-MB-231 cells assessed as decrease in number of colony forming cells at 1.76 uM incubated upto 72 hrs by crystal violet staining based assay; assay type: functional, cell-based; conditions: TDE = time-dependent effect
# Procedure, shortened: (§2)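 Colony formation, MDA-MB-231: 800 cells/well, three replicate wells per group, grown 5–7 days at 37 °C, 5% CO2 until 30–50-cell clusters formed. Drug then added for 24, 48 or 72 h. Washed with cold PBS, fixed in 4% paraformaldehyde 30 min, stained with 0.5% crystal violet, imaged, colonies counted; n = 3.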
# MDA-MB-231 [2] = experiment: Inhibition of colony formation in human MDA-MB-231 cells assessed as decrease in size of colony forming cells at 1.76 uM incubated upto 72 hrs by crystal violet staining based assay; assay type: functional, cell-based; conditions: TDE = time-dependent effect; procedure, shortened: as §2
# MDA-MB-231 [3] = experiment: Induction of apoptosis in human MDA-MB-231 cells assessed as chromatin concentration and margination at 0.88 to 3.52 uM incubated for 48 hrs by Hoechst 33258 staining based fluorescence microscopic analysis; assay type: functional, cell-based; conditions: dose 0.88-3.52 µM, DDE = dose-dependent effect
# Procedure, shortened: (§3)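 MDA-MB-231 seeded at 2×10^5–3×10^5 per well and incubated overnight (37 °C, 5% CO2). Exposed to compound for 48 h. Fixed in methanol 30 min, then stained with Hoechst 33258 for 30 min at room temperature in the dark. Nuclear morphology scored by fluorescence microscopy; n = 3, mean ± SD.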
# MDA-MB-231 [4] = experiment: Induction of apoptosis in human MDA-MB-231 cells assessed as increase in apoptotic bodies at 0.88 to 3.52 uM incubated for 48 hrs by Hoechst 33258 staining based fluorescence microscopic analysis; assay type: functional, cell-based; conditions: dose 0.88-3.52 µM, DDE = dose-dependent effect; procedure, shortened: as §3
# MDA-MB-231 [5] = experiment: Induction of cell cycle arrest in human MDA-MB-231 cells assessed as decrease in S phase at 0.88 to 3.52 uM incubated for 48 hrs by flow cytometry; assay type: functional, cell-based; conditions: dose 0.88-3.52 µM, DDE = dose-dependent effect
# Procedure, shortened: (§4)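 Cell cycle of MDA-MB-231 after 48 h exposure: trypsinised and washed in PBS, about 1×10^6 cells/mL. Fixed overnight in pre-cooled 70% ethanol at 4 °C, then resuspended in PBS and filtered through 200-mesh nylon. Flow cytometry with 488 nm excitation gave G0/G1, S and G2/M percentages; n = 3, mean ± SD.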
# MDA-MB-231 [6] = experiment: Induction of cell cycle arrest in human MDA-MB-231 cells assessed as decrease in G2/M phase at 0.88 to 3.52 uM incubated for 48 hrs by flow cytometry; assay type: functional, cell-based; conditions: dose 0.88-3.52 µM, DDE = dose-dependent effect; procedure, shortened: as §4
# MDA-MB-231 [7] = experiment: Induction of apoptosis in human MDA-MB-231 cells assessed as necrotic cells at 3.52 uM incubated for 48 hrs AnnexinV/ propidium iodide staining based flow cytometry (Rvb= 0.54%); assay type: functional
# MDA-MB-231 [8] = experiment: Induction of apoptosis in human MDA-MB-231 cells assessed as necrotic cells at 7.04 uM incubated for 48 hrs AnnexinV/ propidium iodide staining based flow cytometry (Rvb= 0.54%); assay type: functional
# MDA-MB-231 [9] = experiment: Induction of apoptosis in human MDA-MB-231 cells assessed as early apoptotic cells at 0.88 uM incubated for 48 hrs AnnexinV/ propidium iodide staining based flow cytometry (Rvb= 0.3%); assay type: functional
# MDA-MB-231 [10] = experiment: Induction of apoptosis in human MDA-MB-231 cells assessed as early apoptotic cells at 2.2 uM incubated for 48 hrs AnnexinV/ propidium iodide staining based flow cytometry (Rvb= 0.3%); assay type: functional
# MDA-MB-231 [11] = experiment: Induction of apoptosis in human MDA-MB-231 cells assessed as late apoptotic cells at 0.88 uM incubated for 48 hrs AnnexinV/ propidium iodide staining based flow cytometry (Rvb= 0.40%); assay type: functional
# MDA-MB-231 [12] = experiment: Induction of apoptosis in human MDA-MB-231 cells assessed as late apoptotic cells at 2.2 uM incubated for 48 hrs AnnexinV/ propidium iodide staining based flow cytometry (Rvb= 0.40%); assay type: functional
# MDA-MB-231 [13] = experiment: Induction of apoptosis in human MDA-MB-231 cells assessed as late apoptotic cells at 3.52 uM incubated for 48 hrs AnnexinV/ propidium iodide staining based flow cytometry (Rvb= 0.40%); assay type: functional
# MDA-MB-231 [14] = experiment: Induction of apoptosis in human MDA-MB-231 cells assessed as viable cells at 1.76 uM incubated for 48 hrs AnnexinV/ propidium iodide staining based flow cytometry (Rvb= 99.02%); assay type: functional; conditions: read-out: Activity
# MDA-MB-231 [15] = experiment: Induction of apoptosis in human MDA-MB-231 cells assessed as viable cells at 2.2 uM incubated for 48 hrs AnnexinV/ propidium iodide staining based flow cytometry (Rvb= 99.02%); assay type: functional; conditions: read-out: Activity
# MDA-MB-231 [16] = experiment: Induction of apoptosis in human MDA-MB-231 cells assessed as viable cells at 3.52 uM incubated for 48 hrs AnnexinV/ propidium iodide staining based flow cytometry (Rvb= 99.02%); assay type: functional; conditions: read-out: Activity
# MDA-MB-231 [17] = experiment: Induction of apoptosis in human MDA-MB-231 cells assessed as viable cells at 7.04 uM incubated for 48 hrs AnnexinV/ propidium iodide staining based flow cytometry (Rvb= 99.02%); assay type: functional; conditions: read-out: Activity
# MDA-MB-231 [18] = experiment: Inhibition of cell migration in human MDA-MB-231 cells at 0.88 uM incubated for 12 hrs by scratch wound healing assay; assay type: functional, cell-based
# MDA-MB-231 [19] = experiment: Inhibition of PI3K/AKT signalling pathway in human MDA-MB-231 cells assessed as decrease in phosphorylated PI3K level at 1 to 10 uM incubated for 48 hrs by western blot analysis; assay type: cell-based; conditions: dose 1-10 µM, DDE = dose-dependent effect
# Procedure, shortened: (§5)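 MDA-MB-231 treated at 1, 5 and 10 μM at 37 °C, then lysed in RIPA/PMSF for 30 min at 0 °C and cleared at 14 000 × g, 4 °C. Protein quantified by BCA; 40 μg resolved by SDS-PAGE and transferred to PVDF. Blocked in 5% skim milk, primary antibody overnight at 4 °C, secondary 2 h at room temperature, chemiluminescent imaging.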
# MDA-MB-231 [20] = experiment: Inhibition of PI3K/AKT signalling pathway in human MDA-MB-231 cells assessed as upregulation of PTEN expression at 1 to 10 uM incubated for 48 hrs by western blot analysis; assay type: cell-based; conditions: dose 1-10 µM, DDE = dose-dependent effect; procedure, shortened: as §5
# MDA-MB-231 [21] = experiment: Induction of apoptosis in human MDA-MB-231 cells assessed as upregulation of Bax expression at 1 to 10 uM incubated for 48 hrs by western blot analysis; assay type: functional, cell-based; conditions: dose 1-10 µM, DDE = dose-dependent effect
# MDA-MB-231 [22] = experiment: Induction of apoptosis in human MDA-MB-231 cells assessed as upregulation of Caspase-3 expression at 1 to 10 uM incubated for 48 hrs by western blot analysis; assay type: functional, cell-based; conditions: dose 1-10 µM, DDE = dose-dependent effect
smiles,measurement,setting,value
O=C(Nc1cccc(-c2oc3cc(-c4ccc(F)cc4)ccc3c(=O)c2O)c1)c1ccc(Cl)nc1,IC50,HCC1937,7.55 µM
same,IC50,A549,3.58 µM
same,IC50,GTL 16 cell line,7.52 µM
same,inhibition,MDA-MB-231 [1],Tde
same,inhibition,MDA-MB-231 [2],Tde
same,Activity,MDA-MB-231 [3],Dde
same,Activity,MDA-MB-231 [4],Dde
same,Activity,MDA-MB-231 [5],Dde
same,Activity,MDA-MB-231 [6],Dde
same,Activity,MDA-MB-231 [7],2.1%
same,Activity,MDA-MB-231 [8],1.92%
same,Activity,MDA-MB-231 [9],1.48%
same,Activity,MDA-MB-231 [10],7.49%
same,Activity,MDA-MB-231 [11],23.54%
same,Activity,MDA-MB-231 [12],61.14%
same,Activity,MDA-MB-231 [13],14.4%
same,viability at 1.76 µM,MDA-MB-231 [14],45.8%
same,viability at 2.2 µM,MDA-MB-231 [15],29.8%
same,viability at 3.52 µM,MDA-MB-231 [16],12%
same,viability at 7.04 µM,MDA-MB-231 [17],5.68%
same,inhibition,MDA-MB-231 [18],Active
same,inhibition,MDA-MB-231 [19],Dde
same,inhibition,MDA-MB-231 [20],Dde
same,Activity,MDA-MB-231 [21],Dde
same,Activity,MDA-MB-231 [22],Dde
